Values after ≈ are worked out from the molar mass of the structure shown.
Assays:
[1] = tested on: Mycobacterium tuberculosis; assay: Antituberculosis activity against Mycobacterium tuberculosis H37Rv ATCC 27294 after 5 days; type: functional; details: H37Rv ATCC 27294, 120 h
[2] = Solubility of the compound at pH 6.8 after 24 hrs by shake flask method; type: physicochemical; details: buffer
Summary of the method: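 High-throughput equilibrium shake-flask method. DMSO stock evaporated in filter vials, aqueous buffer added, shaken 24 h on an orbital shaker, then filtered with 30 min further shaking. Filtrate analysed by HPLC.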

[3] = Cytotoxicity against human HepG2 cells; type: cell-based
[4] = Intrinsic clearance in human liver microsomes; type: ADME; details: read-out: CLH
Summary of the method: (§1)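 Compound depletion in human, mouse or rat liver microsomes, quantified by LC/MS/MS. In vitro half-life and hepatic extraction ratio measured, and metabolic clearance predicted from these.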

[5] = Inhibition of Mycobacterium tuberculosis InhA
[6] = Tmax in mouse at 25 mg/kg, po; type: ADME, organism-based; details: in vivo
Summary of the method: (§2)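 Plasma sampled at 0.08–24 h, three mice per time point. Plasma extracted with acetonitrile/methanol/acetic acid and quantified by LC/MS/MS (LLOQ 1–3 ng/mL).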

[7] = Intrinsic clearance in mouse liver microsomes; type: ADME; details: read-out: CLH; summary of the method: as §1
[8] = Cmax in mouse at 25 mg/kg, po; type: ADME, organism-based; set-up: dose 25 mg/kg, route oral; details: in vivo; summary of the method: as §2
[9] = tested on: Mycobacterium tuberculosis; assay: Antituberculosis activity against Mycobacterium tuberculosis H37Rv infected in mouse assessed as log reduction of CFU in lung at 30 mg/kg qd for 7 days in a week for 4 weeks; type: functional
Summary of the method: (§3)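 Acute model: mice infected intranasally day 0 with 10³ H37Rv bacilli; oral dosing began one week post-infection, daily 7 days/week (3 or 4 weeks). Oral vehicle was 0.5% Tween 80/0.5% methyl cellulose for the 3-week study and MEPC (Capmul MCM/Cremophor-RH40/ethanol/pH 6.8 phosphate buffer) for the 4-week study. Lungs homogenized, serial-dilution plated on 7H11 agar for CFU; ethambutol positive control.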

[10] = tested on: Mycobacterium tuberculosis; assay: Antituberculosis activity against Mycobacterium tuberculosis H37Rv infected in mouse assessed as log reduction of CFU in spleen at 30 mg/kg qd for 7 days in a week for 4 weeks; type: functional
Summary of the method: (§4)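 Mice infected intranasally with 10³ H37Rv bacilli on day 0; from one week post-infection dosed orally daily, 7 days/week for 4 weeks, in MEPC vehicle (Capmul MCM, Cremophor-RH40, ethanol, 50 mM phosphate pH 6.8). Bacterial load in spleen estimated as log CFU by serial-dilution plating on 7H11 agar; ethambutol positive control.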

[11] = Terminal half life in mouse at 5 mg/kg, iv; type: ADME, organism-based; details: in vivo, read-out: beta t1/2 (converted)
Summary of the method: (§5)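 Mice dosed i.v. at 5 mg/kg (1 mg/mL in 20% 1,2-propanediol, 10% solutol HS15, pH 7.0 buffer). Plasma sampled at 0.02, 0.25, 0.75, 1.5, 3, 8 and 24 h, three mice per time point. Analysed by LC/MS/MS with warfarin as internal standard. Noncompartmental analysis of mean concentration–time profiles.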

[12] = tested on: Mycobacterium tuberculosis; assay: Antituberculosis activity against Mycobacterium tuberculosis H37Rv infected in mouse assessed as log reduction of CFU in lung at 100 mg/kg qd for 7 days in a week for 4 weeks; type: functional; summary of the method: as §3
[13] = Plasma clearance in mouse at 5 mg/kg, iv; type: ADME, organism-based; summary of the method: as §5
[14] = AUC in mouse at 25 mg/kg, po; type: ADME, organism-based; details: in vivo; summary of the method: as §2
[15] = Oral bioavailability in mouse at 25 mg/kg; type: ADME, organism-based; details: in vivo
[16] = tested on: Mycobacterium tuberculosis; assay: Antituberculosis activity against Mycobacterium tuberculosis H37Rv infected in mouse assessed as log reduction of CFU in spleen at 100 mg/kg qd for 7 days in a week for 4 weeks; type: functional; summary of the method: as §4
[17] = Volume of distribution at steady state in mouse at 5 mg/kg, iv; type: ADME, organism-based; details: in vivo, read-out: Vdss; summary of the method: as §5
Cytochrome P450 3A4 = Cytochrome P450 3A4 (Homo sapiens, UniProt P08684); assay: Inhibition of CYP3A4 (unknown origin); type: ADME
Sequence of Cytochrome P450 3A4 (P08684 whole entry): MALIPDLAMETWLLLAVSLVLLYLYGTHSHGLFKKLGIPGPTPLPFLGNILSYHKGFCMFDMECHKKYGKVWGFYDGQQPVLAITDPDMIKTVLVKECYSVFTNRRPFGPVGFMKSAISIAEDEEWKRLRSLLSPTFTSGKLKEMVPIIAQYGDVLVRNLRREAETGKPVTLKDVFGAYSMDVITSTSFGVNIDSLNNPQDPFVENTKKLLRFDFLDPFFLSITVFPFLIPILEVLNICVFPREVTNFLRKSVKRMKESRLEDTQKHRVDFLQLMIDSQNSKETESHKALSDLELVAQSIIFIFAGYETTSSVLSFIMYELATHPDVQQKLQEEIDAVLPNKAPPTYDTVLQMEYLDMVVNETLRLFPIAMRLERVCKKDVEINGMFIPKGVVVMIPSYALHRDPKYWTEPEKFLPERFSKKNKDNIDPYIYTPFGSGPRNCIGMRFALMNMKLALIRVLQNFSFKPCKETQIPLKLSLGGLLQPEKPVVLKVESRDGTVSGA

[18] = Tmax in mouse at 50 mg/kg, po; type: ADME, organism-based; details: in vivo
[19] = Intrinsic clearance in rat liver microsomes; type: ADME; details: read-out: CLH; summary of the method: as §1
Cytochrome P450 2C9 = Cytochrome P450 2C9 (Homo sapiens, UniProt P11712); assay: Inhibition of CYP2C9 (unknown origin); type: ADME
Sequence of Cytochrome P450 2C9 (P11712 whole entry): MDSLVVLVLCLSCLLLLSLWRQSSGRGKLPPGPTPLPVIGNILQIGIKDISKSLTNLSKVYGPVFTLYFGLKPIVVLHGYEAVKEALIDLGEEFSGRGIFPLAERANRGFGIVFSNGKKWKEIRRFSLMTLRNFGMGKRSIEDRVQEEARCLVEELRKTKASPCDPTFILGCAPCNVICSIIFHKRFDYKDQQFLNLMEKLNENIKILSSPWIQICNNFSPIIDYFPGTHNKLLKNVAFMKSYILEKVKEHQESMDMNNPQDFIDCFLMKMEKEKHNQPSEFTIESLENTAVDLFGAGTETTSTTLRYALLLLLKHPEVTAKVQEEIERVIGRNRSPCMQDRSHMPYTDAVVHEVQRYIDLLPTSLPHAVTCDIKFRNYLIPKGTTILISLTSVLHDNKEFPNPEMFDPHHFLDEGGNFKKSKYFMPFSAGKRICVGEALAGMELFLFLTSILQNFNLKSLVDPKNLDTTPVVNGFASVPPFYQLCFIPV

[20] = tested on: Mycobacterium tuberculosis; assay: Antituberculosis activity against Mycobacterium tuberculosis H37Rv infected in mouse assessed as log reduction of CFU in lung at 150 mg/kg qd for 7 days in a week for 3 weeks; type: functional; summary of the method: as §3
Cytochrome P450 2D6 = Cytochrome P450 2D6 (Homo sapiens, UniProt P10635); assay: Inhibition of CYP2D6 (unknown origin); type: ADME
Sequence of Cytochrome P450 2D6 (P10635 whole entry): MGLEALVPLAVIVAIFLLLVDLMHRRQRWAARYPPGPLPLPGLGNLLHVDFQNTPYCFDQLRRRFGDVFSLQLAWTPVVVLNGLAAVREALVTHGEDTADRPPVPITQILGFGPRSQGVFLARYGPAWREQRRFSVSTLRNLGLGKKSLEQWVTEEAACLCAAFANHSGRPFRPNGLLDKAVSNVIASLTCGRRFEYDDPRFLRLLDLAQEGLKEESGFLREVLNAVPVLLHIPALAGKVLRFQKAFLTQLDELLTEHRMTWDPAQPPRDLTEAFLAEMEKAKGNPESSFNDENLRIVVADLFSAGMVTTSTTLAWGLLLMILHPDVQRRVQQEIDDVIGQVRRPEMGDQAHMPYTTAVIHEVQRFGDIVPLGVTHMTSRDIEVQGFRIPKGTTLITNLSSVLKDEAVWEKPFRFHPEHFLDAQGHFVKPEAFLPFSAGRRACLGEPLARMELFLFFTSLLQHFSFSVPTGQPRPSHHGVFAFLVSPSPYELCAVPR

Mus musculus [21] = assay: AUC in mouse at 50 mg/kg, po; type: ADME, organism-based; details: in vivo
[22] = Cmax in mouse at 50 mg/kg, po; type: ADME, organism-based; set-up: dose 50 mg/kg, route oral; details: in vivo
Mus musculus [23] = assay: Oral bioavailability in mouse at 50 mg/kg; type: ADME, organism-based; details: in vivo

COc1cccc(-c2c(O)cc(CC(C)C)[nH]c2=O)c1
MIC50 [1]: > 20 µM

CC(C)Cc1cc(O)c(C2CCCCC2)c(=O)[nH]1
MIC50 [1]: > 20 µM

CC(C)Cc1cc(O)c(-c2ccccc2)c(=O)n1C(C)C
MIC50 [1]: > 20 µM

O=c1[nH]c(CC2CCCCC2)cc(O)c1-c1ccccc1
MIC50 [1]: 0.16 µM (≈ 0.0453 µg/mL) | solubility thermodynamic at 24 h [2]: 24 µM (≈ 6.8 µg/mL)

O=c1[nH]c(CC2CCCC2)cc(O)c1-c1ccccc1
MIC50 [1]: 0.92 µM (≈ 0.248 µg/mL) | solubility thermodynamic at 24 h [2]: 144 µM (≈ 38.8 µg/mL)

CC(C)CCc1cc(O)c(-c2ccccc2)c(=O)[nH]1
MIC50 [1]: 1.51 µM (≈ 0.389 µg/mL) | solubility thermodynamic at 24 h [2]: 128 µM (≈ 32.9 µg/mL)

O=[N+]([O-])c1cn2c(n1)OC[C@@H](OCc1ccc(OC(F)(F)F)cc1)C2 [PRETOMANID]
MIC50 [1]: 0.4 µM (≈ 0.144 µg/mL)

COc1nc2ccc(Br)cc2cc1[C@@H](c1ccccc1)[C@@](O)(CCN(C)C)c1cccc2ccccc12 [BEDAQUILINE]
MIC50 [1]: 0.05 µM (≈ 0.0278 µg/mL)

CC(C)Cc1cc(O)c(-c2ccc(F)cc2)c(=O)[nH]1
MIC50 [1]: 6.75 µM (≈ 1.76 µg/mL)

CC(C)Cc1cc(O)c(-c2ccccc2)c(=O)o1
MIC50 [1]: 13.8 µM (≈ 3.37 µg/mL)

CN(C)Cc1cc(O)c(-c2ccccc2)c(=O)[nH]1
MIC50 [1]: > 20 µM | solubility thermodynamic at 24 h [2]: 671 µM (≈ 164 µg/mL)

CC(C)Cc1cc(O)c(-c2ccncc2)c(=O)[nH]1
MIC50 [1]: > 20 µM

CC(C)Cc1cc(O)c(-c2ccccc2)c(=O)n1C
MIC50 [1]: 8.1 µM (≈ 2.08 µg/mL)

CC(C)Cc1cc(NS(C)(=O)=O)c(-c2ccccc2)c(=O)[nH]1
MIC50 [1]: > 20 µM

O=c1[nH]c(Cc2ccncc2)cc(O)c1-c1ccccc1
MIC50 [1]: 6.8 µM (≈ 1.89 µg/mL) | solubility thermodynamic at 24 h [2]: > 1000 µM

COc1ccccc1-c1c(O)cc(CC(C)C)[nH]c1=O
MIC50 [1]: > 20 µM

O=c1[nH]c(CC2CC2)cc(O)c1-c1ccccc1
MIC50 [1]: 4.53 µM (≈ 1.09 µg/mL) | solubility thermodynamic at 24 h [2]: 891 µM (≈ 215 µg/mL)

CC(C)Cc1ccc(-c2ccccc2)c(=O)[nH]1
MIC50 [1]: > 20 µM

CC(C)Cc1cc(N)c(-c2ccccc2)c(=O)[nH]1
MIC50 [1]: > 20 µM

Cc1cc(O)c(-c2ccccc2)c(=O)[nH]1
MIC50 [1]: > 20 µM | solubility thermodynamic at 24 h [2]: > 1000 µM

CC(C)Cc1cc(O)c(-c2ccccc2Cl)c(=O)[nH]1
MIC50 [1]: 3.32 µM (≈ 0.922 µg/mL)

CC(C)Cc1cc(NCc2ccccc2)c(-c2ccccc2)c(=O)[nH]1
MIC50 [1]: > 20 µM

CC1(C)CCC(Cc2cc(O)c(-c3ccccc3)c(=O)[nH]2)CC1
CC50 [3]: > 20 µM | microsomal CLint [4]: 59 µL/min/mg | MIC50 [1]: 0.05 µM (≈ 0.0156 µg/mL) | IC50 [5]: 0.57 µM | Tmax [6]: 6 h | microsomal CLint [7]: 45 µL/min/mg | Cmax [8]: 13.7 µM | Activity [9]: 1 log10CFU | Activity [10]: 2.5 log10CFU | half-life [11]: 67.8 min | Activity [12]: 1.92 log10CFU | clearance [13]: 13.6 mL/min/kg | AUC [14]: 65.8 µM·h | bioavailability [15]: 66% | Activity [16]: 2.8 log10CFU | Vd [17]: 0.54 L/kg | solubility thermodynamic at 24 h [2]: 25 µM (≈ 7.79 µg/mL)

COc1nc(CC(C)C)cc(O)c1-c1ccccc1
MIC50 [1]: > 20 µM

O=c1[nH]c(CC2CCC(F)(F)CC2)cc(O)c1-c1ccccc1
MIC50 [1]: 1.32 µM (≈ 0.422 µg/mL) | solubility thermodynamic at 24 h [2]: 104 µM (≈ 33.2 µg/mL)

CC(C)Cc1cc(O)c(-c2ccccc2F)c(=O)[nH]1
MIC50 [1]: 6.31 µM (≈ 1.65 µg/mL)

O=c1[nH]c(CC2CCC2)cc(O)c1-c1ccccc1
MIC50 [1]: 1.19 µM (≈ 0.304 µg/mL) | solubility thermodynamic at 24 h [2]: 280 µM (≈ 71.5 µg/mL)

O=c1[nH]c(CC2CCOCC2)cc(O)c1-c1ccccc1
MIC50 [1]: 10.1 µM (≈ 2.88 µg/mL) | solubility thermodynamic at 24 h [2]: > 1000 µM

CC(C)Cc1cc(O)c(-c2cccnc2)c(=O)[nH]1
MIC50 [1]: > 20 µM

NNC(=O)c1ccncc1 [ISONIAZID]
MIC50 [1]: 0.33 µM (≈ 0.0453 µg/mL)

CC(C)Cc1cc(O)c(-c2ccc(Cl)cc2)c(=O)[nH]1
MIC50 [1]: > 20 µM

O=c1[nH]c(Cc2ccccc2)cc(O)c1-c1ccccc1
MIC50 [1]: 1.4 µM (≈ 0.388 µg/mL) | solubility thermodynamic at 24 h [2]: 40 µM (≈ 11.1 µg/mL)

CC(C)Cc1cc(O)c(-c2ccccc2)c(=O)[nH]1
IC50 (Cytochrome P450 3A4): > 20 µM | Tmax [18]: 30 min | CC50 [3]: > 20 µM | microsomal CLint [4]: 20 µL/min/mg | MIC50 [1]: 1.54 µM (≈ 0.375 µg/mL) | IC50 [5]: 9.6 µM | microsomal CLint [7]: 22 µL/min/mg | half-life [11]: 72.6 min | microsomal CLint [19]: 3.4 µL/min/mg | IC50 (Cytochrome P450 2C9): > 20 µM | Activity [20]: 0.95 log10CFU | IC50 (Cytochrome P450 2D6): > 20 µM | AUC (Mus musculus [21]): 27.18 µM·h | Cmax [22]: 13.2 µM | F (Mus musculus [23]): 55% | Vd [17]: 0.46 L/kg | solubility thermodynamic at 24 h [2]: 550 µM (≈ 134 µg/mL)

CC(C)Cc1cc(O)c(-c2ccccn2)c(=O)[nH]1
MIC50 [1]: > 20 µM

CC(C)Cc1cc(O)c(Cc2ccccc2)c(=O)[nH]1
MIC50 [1]: > 20 µM

CC(C)Cc1nc(O)c(-c2ccccc2)c(=O)[nH]1
MIC50 [1]: > 20 µM

CC(C)Cc1cc(O)c(-c2cccc(Cl)c2)c(=O)[nH]1
MIC50 [1]: 2.67 µM (≈ 0.742 µg/mL)

COc1cc(CC(C)C)[nH]c(=O)c1-c1ccccc1
MIC50 [1]: > 20 µM

COc1ccc(-c2c(O)cc(CC(C)C)[nH]c2=O)cc1
MIC50 [1]: > 20 µM

Oc1nc2ccccc2c(O)c1-c1ccccc1
MIC50 [1]: 13.2 µM (≈ 3.13 µg/mL)

CC(C)Cc1cc(O)c(-c2cccc(F)c2)c(=O)[nH]1
MIC50 [1]: 2.69 µM (≈ 0.703 µg/mL)

CC(C)Cc1cc(O)c(-c2ccccc2)c(=O)n1Cc1ccccc1
MIC50 [1]: > 20 µM

— ChEMBL document CHEMBL3739268, “Structure activity relationships of 4-hydroxy-2-pyridones: A novel class of antituberculosis agents” (Eur J Med Chem, 2015)
